# Test results taken from ChEMBL document CHEMBL1156300, “Identification of pyridazino[4,5-b]indolizines as selective PDE4B inhibitors” (Bioorg Med Chem Lett, 2010).
# What was measured:
# [1] = molecular target: T1, 3',5'-cyclic-AMP phosphodiesterase 4B (Homo sapiens, UniProt Q07343); assay: Displacement of [methyl-3H]rolipram from PDE4B3 expressed in CHO cells after 1 hr by scintillation counting; assay type: cell-based
# [2] = Selectivity ratio Ki for PDE4D4 to Ki for PDE4B3
# How it was run: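 Ki ratio, PDE4D over PDE4B, from [3H]-rolipram displacement in CHO lysates expressing PDE4D4 or PDE4B3 (2.5 nM radioligand, 30 °C for 1 h, Cheng–Prusoff Ki).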
# [3] = molecular target: T2, 3',5'-cyclic-AMP phosphodiesterase 4D (Homo sapiens, UniProt Q08499); assay: Displacement of [methyl-3H]rolipram from PDE4D4 expressed in CHO cells after 1 hr by scintillation counting; assay type: cell-based
# [4] = molecular target: T2, 3',5'-cyclic-AMP phosphodiesterase 4D; assay: Inhibition of PDE4D4 expressed in CHO cells assessed as isoproterenol-induced [125I]cAMP accumulation after 15 mins by scintillation counting; assay type: cell-based
# [5] = Inhibition of PDE3
# [6] = Selectivity ratio of IC50 for PDE4C to IC50 for PDE4B3
# [7] = molecular target: Voltage-gated inwardly rectifying potassium channel KCNH2 (Homo sapiens, UniProt Q12809); assay: Inhibition of human ERG
# [8] = Inhibition of PDE5
# [9] = Selectivity ratio of IC50 for PDE4A to IC50 for PDE4B3
# [10] = Inhibition of PDE2
# [11] = molecular target: T1, 3',5'-cyclic-AMP phosphodiesterase 4B; assay: Inhibition of PDE4B3 expressed in CHO cells assessed as isoproterenol-induced [125I]cAMP accumulation after 15 mins by scintillation counting; assay type: cell-based
# [12] = Inhibition of PDE1
# [13] = Inhibition of PDE6
# T2 sequence (Q08499 whole entry): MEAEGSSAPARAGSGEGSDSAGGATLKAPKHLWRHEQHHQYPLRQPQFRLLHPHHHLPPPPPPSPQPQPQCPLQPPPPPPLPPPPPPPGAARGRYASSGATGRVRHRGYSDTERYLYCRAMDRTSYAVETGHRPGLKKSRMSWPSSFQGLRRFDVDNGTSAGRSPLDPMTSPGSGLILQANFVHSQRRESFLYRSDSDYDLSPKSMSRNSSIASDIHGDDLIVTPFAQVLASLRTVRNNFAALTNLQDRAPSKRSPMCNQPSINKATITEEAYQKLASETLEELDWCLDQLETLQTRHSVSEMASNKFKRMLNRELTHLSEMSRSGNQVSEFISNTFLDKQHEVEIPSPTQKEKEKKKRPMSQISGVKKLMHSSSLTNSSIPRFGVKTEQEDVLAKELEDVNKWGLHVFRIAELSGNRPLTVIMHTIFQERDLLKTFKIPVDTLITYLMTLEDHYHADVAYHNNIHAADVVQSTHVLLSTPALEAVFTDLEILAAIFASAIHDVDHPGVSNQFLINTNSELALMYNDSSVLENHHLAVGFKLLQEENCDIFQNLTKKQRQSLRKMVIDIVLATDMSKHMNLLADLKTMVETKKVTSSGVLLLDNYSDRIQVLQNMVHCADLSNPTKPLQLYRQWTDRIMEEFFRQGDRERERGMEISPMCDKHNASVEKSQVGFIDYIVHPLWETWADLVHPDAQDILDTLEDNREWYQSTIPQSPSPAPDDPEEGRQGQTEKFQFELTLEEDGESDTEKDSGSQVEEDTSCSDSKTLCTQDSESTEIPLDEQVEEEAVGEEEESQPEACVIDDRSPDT
# T1 sequence (Q07343 whole entry): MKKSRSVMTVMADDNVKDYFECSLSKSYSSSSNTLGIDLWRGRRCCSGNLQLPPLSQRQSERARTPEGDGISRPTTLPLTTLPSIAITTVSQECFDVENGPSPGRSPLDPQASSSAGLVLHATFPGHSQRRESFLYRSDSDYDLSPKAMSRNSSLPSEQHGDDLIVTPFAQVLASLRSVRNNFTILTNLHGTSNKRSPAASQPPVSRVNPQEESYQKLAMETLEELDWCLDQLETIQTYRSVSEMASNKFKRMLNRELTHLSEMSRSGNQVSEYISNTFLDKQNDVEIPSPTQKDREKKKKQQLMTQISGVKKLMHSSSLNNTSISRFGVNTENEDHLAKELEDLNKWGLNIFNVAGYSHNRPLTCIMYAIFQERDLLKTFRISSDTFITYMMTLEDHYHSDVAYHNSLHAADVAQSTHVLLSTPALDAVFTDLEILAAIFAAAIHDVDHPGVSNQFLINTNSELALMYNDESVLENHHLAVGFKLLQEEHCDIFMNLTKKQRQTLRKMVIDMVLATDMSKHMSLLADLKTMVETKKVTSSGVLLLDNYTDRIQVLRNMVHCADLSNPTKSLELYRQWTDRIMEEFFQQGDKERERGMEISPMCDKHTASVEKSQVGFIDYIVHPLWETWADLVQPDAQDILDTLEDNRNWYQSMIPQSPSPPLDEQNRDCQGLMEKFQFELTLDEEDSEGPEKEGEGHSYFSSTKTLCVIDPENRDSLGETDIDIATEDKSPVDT
# Voltage-gated inwardly rectifying potassium channel KCNH2, sequence (Q12809 whole entry): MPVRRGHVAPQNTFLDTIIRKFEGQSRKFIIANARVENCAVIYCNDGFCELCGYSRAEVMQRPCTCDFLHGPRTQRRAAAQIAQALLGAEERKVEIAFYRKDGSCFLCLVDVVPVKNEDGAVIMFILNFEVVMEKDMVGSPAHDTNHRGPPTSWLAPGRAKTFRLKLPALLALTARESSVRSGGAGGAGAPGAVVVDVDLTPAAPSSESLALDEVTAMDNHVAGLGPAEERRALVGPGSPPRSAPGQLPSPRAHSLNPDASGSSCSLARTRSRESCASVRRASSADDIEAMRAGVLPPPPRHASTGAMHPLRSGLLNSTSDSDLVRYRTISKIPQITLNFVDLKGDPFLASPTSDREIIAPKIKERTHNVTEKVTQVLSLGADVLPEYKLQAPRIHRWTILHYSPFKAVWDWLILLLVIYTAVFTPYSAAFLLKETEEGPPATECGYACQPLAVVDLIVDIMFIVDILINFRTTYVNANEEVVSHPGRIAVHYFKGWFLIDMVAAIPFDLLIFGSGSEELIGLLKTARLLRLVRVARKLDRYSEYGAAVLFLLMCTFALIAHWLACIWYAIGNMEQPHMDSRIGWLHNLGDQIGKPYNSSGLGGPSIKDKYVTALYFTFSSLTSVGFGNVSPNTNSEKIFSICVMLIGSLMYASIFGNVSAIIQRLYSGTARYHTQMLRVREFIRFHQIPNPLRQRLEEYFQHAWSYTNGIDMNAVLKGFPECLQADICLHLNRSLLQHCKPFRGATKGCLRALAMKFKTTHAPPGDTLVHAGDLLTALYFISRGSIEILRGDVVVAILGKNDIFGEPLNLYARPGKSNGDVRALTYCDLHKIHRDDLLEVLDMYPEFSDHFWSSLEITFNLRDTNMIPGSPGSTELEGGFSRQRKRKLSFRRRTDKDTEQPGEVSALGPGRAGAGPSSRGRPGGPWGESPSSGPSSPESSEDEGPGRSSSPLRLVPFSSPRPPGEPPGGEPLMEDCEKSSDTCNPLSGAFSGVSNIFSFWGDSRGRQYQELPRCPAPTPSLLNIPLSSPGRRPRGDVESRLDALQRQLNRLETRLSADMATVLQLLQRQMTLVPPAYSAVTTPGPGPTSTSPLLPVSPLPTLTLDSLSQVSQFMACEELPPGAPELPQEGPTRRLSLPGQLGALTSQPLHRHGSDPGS
SMILES,Ki [1],Ratio Ki [2],Ki [3],further results
Cc1cccc(-c2nnc(NCCCN3CCN(c4ncccn4)CC3)c3cc4ccccn4c23)c1,4.3 µM,13,54.4 µM,–
Cn1cccc1C(=O)N1CCN(CCCNc2nnc(-c3cccc(F)c3)c3c2cc2ccccn23)CC1,5.2 µM,12,65 µM,–
Cc1cc2c(NCCCN3CCN(C(=O)c4cnccn4)CC3)nnc(-c3cccc([N+](=O)[O-])c3)c2n1C,0.077 µM,58,4.44 µM,–
Cc1cc2c(NCCCN3CCN(C(=O)c4ncccn4)CC3)nnc(-c3cccc([N+](=O)[O-])c3)c2n1C,1 µM,> 100,> 100 µM,–
Cc1cc2c(NCCCN3CCN(C(=O)c4cncs4)CC3)nnc(-c3cccc([N+](=O)[O-])c3)c2n1C,0.222 µM,57,12.7 µM,–
Cc1cc2c(NCCCN3CCN(C(=O)c4ccccn4)CC3)nnc(-c3cccc([N+](=O)[O-])c3)c2n1C,0.238 µM,48,11.5 µM,–
O=C(c1cnccn1)N1CCN(CCCNc2nnc(-c3cccc([N+](=O)[O-])c3)c3c2cc2ccccn23)CC1,0.0056 µM,26,0.147 µM,IC50 [4]: 4.9 µM; IC50 [5]: > 10 µM; Ratio IC50 [6]: > 5; inhibition (INH) [7]: Active; IC50 [8]: > 10 µM; Ratio IC50 [9]: > 5; IC50 [10]: > 10 µM; IC50 [11]: 0.389 µM; IC50 [12]: > 10 µM; IC50 [13]: > 10 µM
O=C(c1ccccn1)N1CCN(CCCNc2nnc(-c3cccc(F)c3)c3c2cc2ccccn23)CC1,0.241 µM,75,18 µM,–
Cc1cc2c(NCCCN3CCN(C(=O)c4ccnnc4)CC3)nnc(-c3cccc([N+](=O)[O-])c3)c2n1C,4.44 µM,12,51.2 µM,–
Clc1cccc(-c2nnc(NCCCN3CCN(c4ncccn4)CC3)c3cc4ccccn4c23)c1,2.01 µM,7,14.2 µM,–
CC(=O)N1CCN(CCCNc2nnc(-c3cccc(F)c3)c3c2cc2ccccn23)CC1,1.9 µM,> 53,> 100 µM,–
O=[N+]([O-])c1cccc(-c2nnc(NCCCN3CCN(c4ncccn4)CC3)c3cc4ccccn4c23)c1,0.21 µM,11,2.4 µM,–
Cc1cc2c(NCCCN3CCN(C(=O)c4cccnc4)CC3)nnc(-c3cccc([N+](=O)[O-])c3)c2n1C,0.432 µM,35,15.3 µM,–
Cc1cc2c(NCCCN3CCN(C(=O)c4csnn4)CC3)nnc(-c3cccc([N+](=O)[O-])c3)c2n1C,0.977 µM,50,48.6 µM,–
Cc1cc2c(NCCCN3CCN(C(=O)c4ccno4)CC3)nnc(-c3cccc([N+](=O)[O-])c3)c2n1C,5.08 µM,> 20,> 100 µM,–
Fc1cccc(-c2nnc(NCCCN3CCN(c4ncccn4)CC3)c3cc4ccccn4c23)c1,2.7 µM,29,83 µM,–
O=C(C1CCCC1)N1CCN(CCCNc2nnc(-c3cccc(F)c3)c3c2cc2ccccn23)CC1,14 µM,4,61 µM,–
Cc1cc2c(NCCCN3CCN(C(=O)c4ccncc4)CC3)nnc(-c3cccc([N+](=O)[O-])c3)c2n1C,52.2 µM,> 2,> 100 µM,–
O=C(c1ccccc1)N1CCN(CCCNc2nnc(-c3cccc(F)c3)c3c2cc2ccccn23)CC1,2.7 µM,8,22.2 µM,–
CCC(=O)N1CCN(CCCNc2nnc(-c3cccc(F)c3)c3c2cc2ccccn23)CC1,4.9 µM,> 20,> 100 µM,–
Brc1cccc(-c2nnc(NCCCN3CCN(c4ncccn4)CC3)c3cc4ccccn4c23)c1,1.44 µM,12,17.5 µM,–
O=C(c1cccnc1)N1CCN(CCCNc2nnc(-c3cccc(F)c3)c3c2cc2ccccn23)CC1,0.413 µM,46,19 µM,–
N#Cc1cccc(-c2nnc(NCCCN3CCN(c4ncccn4)CC3)c3cc4ccccn4c23)c1,1.03 µM,3,3.35 µM,–
O=C(c1cnccn1)N1CCN(CCCNc2nnc(-c3ccccc3)c3c2cc2ccccn23)CC1,0.041 µM,205,8.37 µM,IC50 [4]: > 100 µM; IC50 [11]: 6.7 µM
c1ccc(-c2nnc(NCCCN3CCN(c4ncccn4)CC3)c3cc4ccccn4c23)cc1,2.6 µM,23,59 µM,IC50 [4]: > 100 µM; IC50 [11]: 13.2 µM
